This note sets out measurements from ChEMBL document CHEMBL1255440, “An antimicrobial peptide that targets DNA repair intermediates in vitro inhibits Salmonella growth within murine macrophages” (Antimicrob Agents Chemother, 2010).

Some results are limits rather than exact numbers.

Data set [1] relates to J774.A1. Nature of the data set: Drug uptake in mouse J774A1 cells at 10 uM after 5 hrs in presence of 100 nM wortmannii PI3K inhibitor by confocal laser microscopy. Particulars: j774.a1, 5 h; call rule not given here.
Data set [2] concerns J774.A1. The experiment in a line: Drug uptake in mouse J774A.1 cells assessed as dimer to monomer peptide ratio at 50 uM after 24 hrs at 4 degC by HPLC analysis. Particulars: J774A.1, 24 h.
Data set [3] has as its system J774.A1. The experiment in a line: Drug uptake in mouse J774A1 cells assessed as dimer to monomer peptide ratio at 50 uM after 5 hrs at 4 degC by HPLC analysis. Format: ADME, cell-based. Particulars: j774.a1, 5 h. In a few lines:
(§1)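 J774A.1 cells were incubated with unlabeled peptide for 5 or 24 h at 37°C or 4°C, washed in ice-cold PBS and lysed with NP-40 buffer. Lysates were run on reverse-phase HPLC with an acetonitrile/0.1% TFA gradient and A280 fractions. Monomer (~17.5 min) and dimer (~17.75 min) peak areas were compared against a standard curve. Intracellular mM was calculated using 300,000 cells and 1 pl/cell, with concentration expressed as monomer mass.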

Data set [4] deals with J774.A1. Nature of the data set: Cytotoxicity against mouse J774A1 cells assessed as dead cells at 50 uM by propidium iodide assay. Format: cell-based. Particulars: j774.a1, 50 µM. In a few lines:
(§2)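 Cells seeded at 300,000/well and allowed to adhere, then given fresh DMEM with or without peptide for 24 h. Cells trypsinized, stained with a mammalian Live/Dead viability/cytotoxicity kit and analyzed by flow cytometry. Wilcoxon exact test.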

The subject of data set [5] is Salmonella typhimurium. The experiment in a line: Antibacterial activity against 1 MOI Salmonella enterica subsp. enterica serovar Typhimurium infected in mouse J774A1 cells assessed as reduction in bacterial growth after 24 hrs. Format: functional, organism-based. Conditions: J774.A1. The procedure, abridged: (§3)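 J774A.1 cells or thioglycolate-elicited BALB/c peritoneal macrophages seeded at 200,000/well, overnight 37°C 5% CO2; infected with GFP strain SDT1416, 1 h invasion, washed, 1 h in DMEM with 15 μg/ml gentamicin. Then fresh DMEM plus 15 μg/ml gentamicin with or without peptide (DMSO vehicle) for 24 h at 37°C; macrophages lysed with 1% Triton X-100, plated on LB agar for CFU.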

For data set [6], the system named is J774.A1. Nature of the data set: Drug uptake in mouse J774A1 cells assessed as dimer to monomer peptide ratio at 50 uM after 24 hrs at 37 degC by HPLC analysis. Format: ADME, cell-based. Conditions: j774.a1, 24 h. The procedure, abridged: as §1
Data set [7] concerns J774.A1. The experiment in a line: Drug uptake in mouse J774A.1 cells assessed as total peptide concentration at 50 uM after 24 hrs at 4 degC by HPLC analysis. Particulars: J774A.1, 24 h.
Data set [8] deals with Salmonella typhimurium. The experiment in a line: Antibacterial activity against 1 MOI Salmonella enterica subsp. enterica serovar Typhimurium infected in mouse J774A1 cells assessed as fold reduction in bacterial growth at 100 uM after 12 hrs. Format: functional, J774.A1.
In data set [9] the test system is J774.A1. Nature of the data set: Drug uptake in mouse J774A1 cells assessed as total peptide concentration at 50 uM after 24 hrs at 37 degC by HPLC analysis. Format: ADME, cell-based. Conditions: j774.a1, 24 h. In a few lines:
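J774A.1 cells were seeded at 300,000 per well and allowed to adhere for 24 h at 37°C in 5% CO2. Medium was replaced with DMEM containing unlabeled peptide, and cells were held at 37°C or 4°C. After three washes in ice-cold PBS, cells were lysed in NP-40 buffer and debris spun out. Reverse-phase HPLC was read at 280 nm. Peaks at 17.5 and 17.75 min were integrated against a standard curve. Intracellular mM was calculated from 300,000 cells at 1 pl each, using monomer mass.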

The subject of data set [10] is J774.A1. The experiment in a line: Drug uptake in mouse J774A1 cells assessed as dimer to monomer peptide ratio at 100 uM after 24 hrs at 37 degC by HPLC analysis. Conditions: j774.a1, 24 h. Format: ADME, cell-based. In a few lines: as §1
Data set [11] deals with J774.A1. The experiment in a line: Drug uptake in mouse J774A.1 cells assessed as total peptide concentration at 150 uM after 24 hrs at 4 degC by HPLC analysis. Particulars: J774A.1, 24 h.
Data set [12] deals with Salmonella typhimurium. The experiment in a line: Antibacterial activity against 10 MOI Salmonella enterica subsp. enterica serovar Typhimurium G785 transfected with SOS-inducible beta-galactosidase reporter infected in mouse J774A1 cells assessed as SOS induction at 150 uM after 4 hrs postinfection. Format: functional, J774.A1. The procedure, abridged: (§4)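 J774A.1 cells infected at MOI 10 with sulA promoter-lacZ reporter strain G785 using the gentamicin-protection protocol, treated with peptide (DMSO vehicle controls) plus 15 μg/ml gentamicin for 4 or 24 h. Released bacteria were plated for colony counts in parallel, and were incubated with 33 μM C12FDG (with 0.2 mM EDTA) in LB for 2 h at 37°C. Flow cytometry gave % fluorescein-positive among LPS-antibody-positive particles; Wilcoxon exact test.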

Data set [13] concerns Salmonella typhimurium. The experiment in a line: Antibacterial activity against 10 MOI Salmonella enterica subsp. enterica serovar Typhimurium G785 transfected with SOS-inducible beta-galactosidase reporter infected in mouse J774A1 cells assessed as bacterial number at 100 uM after 4 hrs postinfection. Format: functional, J774.A1. The procedure, abridged:
as §4

Data set [14] concerns J774.A1. Nature of the data set: Drug uptake in mouse J774A1 cells at 0.5 uM after 5 mins by confocal laser microscopy. Particulars: j774.a1, 5 min. Format: ADME, cell-based. In a few lines:
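Cells were seeded at 200,000 per chamber-slide well and left to adhere overnight at 37°C. They were then exposed in DMEM to peptide carrying an N-terminal rhodamine label, at 37°C or, where stated, 4°C. Cells were washed three times in PBS, fixed in 4% paraformaldehyde for 30 min, and mounted in antifade. Optical slices near the cell centre were imaged by confocal laser microscopy.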

Data set [15] concerns Salmonella typhimurium. The experiment in a line: Antibacterial activity against 1 MOI Salmonella enterica subsp. enterica serovar Typhimurium infected in mouse peritoneal macrophages assessed as reduction in bacterial growth at 100 uM after 24 hrs. Format: functional. More on the design: scale not given: the % may be the effect or the level left. The procedure, abridged: as §3

The nature of data set [16]: Drug uptake in mouse peritoneal macrophages assessed as dimer to monomer peptide ratio at 100 uM after 24 hrs at 37 degC by HPLC analysis. Format: ADME, cell-based. Particulars: peritoneal macrophage cell. The procedure, abridged: (§5)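 Macrophages were elicited in 8–12-week-old female BALB/c mice with 4% thioglycolate i.p. and harvested by lavage 4 days later. Cells were seeded at 300,000 per well for 24 h, then given unlabeled peptide in DMEM for 24 h at 37°C. Lysates were run on reverse-phase HPLC at A280. Monomer (17.5 min) and dimer (17.75 min) peak areas were compared with a standard curve. Concentration assumed 1 pl per cell; values are means of three determinations.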

Data set [17] can be described thus: Drug uptake in mouse peritoneal macrophages assessed as total peptide concentration at 150 uM after 24 hrs at 37 degC by HPLC analysis. Format: ADME, cell-based. Conditions: peritoneal macrophage cell. In a few lines: as §5
Data set [18] has as its system J774.A1. Nature of the data set: Drug uptake in mouse J774A1 cells assessed as total peptide concentration at 100 uM after 24 hrs at 37 degC by HPLC analysis. Format: ADME, cell-based. Particulars: j774.a1, 24 h. The procedure, abridged: as §1
Data set [19] in a line: Cytotoxicity against mouse J774A1 cells assessed as reduction in metabolic activity at 100 uM after 24 hrs by MTT assay. Format: ADME, cell-based, J774.A1. Particulars: read-out: INH. In a few lines: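 Cells seeded at 40,000/well in 96-well plates, overnight 37°C 5% CO2, then treated 24 h in fresh DMEM. MTT (4 mg/ml stock in PBS) added for up to 3 h. Formazan solubilized overnight at 37°C in SDS/dimethylformamide/acid lysis buffer, OD read at 575 nm. Paired t tests.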
A general note: Tetrazolium assays rely on reduction of a dye to a coloured formazan, in cell work by metabolically active cells.

In data set [20] the test system is Salmonella typhimurium. Nature of the data set: Antibacterial activity against 1 MOI Salmonella enterica subsp. enterica serovar Typhimurium infected in mouse peritoneal macrophages assessed as reduction in bacterial growth at 50 uM after 24 hrs. Format: functional. More on the design: scale not given: the % may be the effect or the level left. In a few lines: as §3

Data set [21] is described as follows: Cytotoxicity against mouse peritoneal macrophages assessed as dead cells at 150 uM by propidium iodide assay. Format: cell-based. Particulars: peritoneal macrophage cell. The procedure, abridged:
as §2

`N=C(N)NCCC[C@@H](NC(=O)[C@@H](CS)NC(=O)[C@@H](Cc1ccc(O)cc1)NC(=O)[C@@H](Cc1c[nH]c2ccccc12)NC(=O)[C@@H](CCCNC(=N)N)NC(=O)[C@H](N)Cc1c[nH]c2ccccc12)C(=O)O`: the Drug uptake entry is on record as “Not Active” in the data set on J774.A1 [1]; 10.1 mM in the data set with J774.A1 [7]; 1.4 mM in the data set on J774.A1 [9]; 47.7 mM in the data set with J774.A1 [11]; “Active” in the data set on J774.A1 [14]; 24.8 mM in data set [17]. The Drug uptake in the data set on J774.A1 [18] is reported as 16.9 mM. For the same compound, the Ratio with J774.A1 [2] was 7.4; with J774.A1 [3], 2.3; in the data set on J774.A1 [6], 1.7; in the data set with J774.A1 [10], 2.9; in [16] it was 0.7. Further, the Activity in the data set with J774.A1 [4] is 4.3%; in the data set on Salmonella typhimurium [5], “Dose-dependent effect”; in the data set on Salmonella typhimurium [12] it was 8.5%; in the data set with Salmonella typhimurium [13], 19%; in the data set on Salmonella typhimurium [15] it was 45%; in the data set with Salmonella typhimurium [20], 34%. For the same compound, the Activity in data set [21] is 9.2%. Moreover, the fold change (FC) in the data set on Salmonella typhimurium [8] was below 50. Also, the cytotoxicity at 24 h, 100 µM in data set [19] came to 17.3%.
